From ChEMBL document CHEMBL2176917, “Effect of the prosthetic group on the pharmacologic properties of 18F-labeled rhodamine B, a potential myocardial perfusion agent for positron emission tomography (PET)” (J Med Chem, 2012)
Blank lines part the entries; values can stand above or below the compound they belong to.

Tests used:
Muscle tissue = assay: Biodistribution in rat muscle at 1.1 to 2.2, iv after 60 mins; assay type: ADME, organism-based; conditions: in vivo, 1 h
In short: (§1)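 Five rats per tracer received 1.1–2.2 MBq (30–60 µCi) of the 18F-labeled rhodamine ester in 100 µL 10% EtOH/saline through the tail vein after 0.2 µm filtration. They were killed by CO2 asphyxia at 60 min p.i. Excised tissues were weighed and counted for 18F. %ID/g was calculated against an injectate standard. Heart-to-blood ratios were derived from these values.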

Blood = assay: Biodistribution in rat blood at 1.1 to 2.2, iv after 60 mins; assay type: ADME, organism-based; conditions: in vivo, 1 h; in short: as §1
Gall bladder (mouse) = assay: Drug uptake in mouse gall bladder at 3.7 to 5.6 MBq after 60 mins by PET analysis; conditions: in vivo, 1 h
Heart = assay: Drug uptake in rat heart at 3.7 to 5.6 MBq after 5 mins by PET analysis; assay type: ADME, tissue-based; conditions: in vivo
In short: (§2)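 Each group of at least five rats was injected with 100 µL of filtered tracer (3.7–5.6 MBq, 100–150 µCi) in 10% EtOH/saline under isoflurane anesthesia (2–4% in air). MicroPET acquisition began as soon as possible after injection and ran 60 min in list mode. Images were reconstructed by 2D OSEM as one 60 min image or six 10 min frames. Time-activity curves for organs were expressed as kBq/cm3.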

Kidney = assay: Drug excretion in rat kidney at 3.7 to 5.6 MBq after 60 mins by PET analysis; assay type: ADME, tissue-based; conditions: in vivo, 1 h; in short: as §2
Kidney (mouse) = assay: Drug uptake in mouse kidney at 3.7 to 5.6 MBq after 60 mins by PET analysis; conditions: in vivo, 1 h
Liver [1] = assay: Biodistribution in rat liver at 1.1 to 2.2, iv after 60 mins; assay type: ADME, organism-based; conditions: in vivo, 1 h; in short: as §1
Intestine (mouse) = assay: Drug uptake in mouse intestine at 3.7 to 5.6 MBq after 60 mins by PET analysis; conditions: in vivo, 1 h
Liver [2] = assay: Drug uptake in rat liver at 3.7 to 5.6 MBq after 60 mins by PET analysis; assay type: ADME, tissue-based; conditions: in vivo, 1 h; in short: as §2
[3] = Drug excretion in rat gut at 3.7 to 5.6 MBq after 60 mins by PET analysis; assay type: ADME, tissue-based; conditions: in vivo, 1 h; in short: as §2
Liver [4] = assay: Drug uptake in rat liver at 3.7 to 5.6 MBq after 5 mins by PET analysis; assay type: ADME, tissue-based; conditions: in vivo; in short: as §2
[5] = Drug uptake in rat myocardium at 3.7 to 5.6 MBq after 60 mins by PET analysis; assay type: ADME, tissue-based; conditions: in vivo, 1 h; in short: as §2
Spleen (mouse) = assay: Drug uptake in mouse spleen at 3.7 to 5.6 MBq after 60 mins by PET analysis; conditions: in vivo, 1 h
[6] = Ratio of drug level in heart to blood in rat at 1.1 to 2.2, iv after 60 mins; assay type: ADME, organism-based; conditions: heart and blood (heart-to-blood ratio); in short: as §1
Rattus norvegicus = assay: Biodistribution in rat gut at 1.1 to 2.2, iv after 60 mins; assay type: ADME, organism-based; conditions: in vivo, 1 h; in short: as §1
[7] = Metabolic stability of the compound in mouse serum at 3.7 to 5.6 MBq after 120 mins; assay type: ADME, cell-free; conditions: read-out: Stability
In short: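 Radiotracer (3.7–5.6 MBq) in 10% EtOH/PBS was added to serum pre-equilibrated at 37°C, shaken and incubated at 37°C. Aliquots were taken at 15, 30, 60 and 120 min and quenched with cold absolute EtOH. They were held on ice for 5 min, passed through a 30 kD cutoff filter at 4°C, and the water-diluted filtrate was analysed by radio-HPLC for intact tracer. A PBS incubation ran in parallel.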

[8] = Metabolic stability of the compound in human serum at 3.7 to 5.6 MBq after 120 mins; assay type: ADME, cell-free; conditions: read-out: Stability
In short: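 Tracer (3.7–5.6 MBq) in 20 µL 10% EtOH/PBS was added to 200 µL of mouse, rat or human serum, or to PBS, prewarmed to 37°C, then shaken and incubated at 37°C. At 15, 30, 60 and 120 min, aliquots were quenched with cold ethanol and kept on ice. Samples were filtered (30 kD cutoff, 4°C), diluted with water and analysed by radio-HPLC for intact tracer.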

Liver [9] = assay: Drug uptake in rat liver at 3.7 to 5.6 MBq after 30 mins by PET analysis; assay type: ADME, tissue-based; conditions: in vivo, 0.5 h; in short: as §2
Nucleic Acid [10] = assay: Ratio of drug level in heart to bone in rat at 1.1 to 2.2, iv after 60 mins; assay type: ADME, organism-based; conditions: in vivo, 1 h
In short: (§3)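 Five rats per compound each received 1.1–2.2 MBq of tracer in 10% EtOH/saline by tail vein. They were killed by CO2 at 60 min p.i., and selected tissues were excised, weighed and counted for 18F. %ID/g was calculated against a standard prepared from the injectate. Unpaired two-tailed t test.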

Nucleic Acid [11] = assay: Ratio of drug level in heart to lung in rat at 1.1 to 2.2, iv after 60 mins; assay type: ADME, organism-based; conditions: in vivo, 1 h; in short: as §3
Nucleic Acid [12] = assay: Ratio of drug level in heart to liver in rat at 1.1 to 2.2, iv after 60 mins; assay type: ADME, organism-based; conditions: in vivo, 1 h; in short: as §3
Nucleic Acid [13] = assay: Ratio of drug level in heart to liver in Sprague-Dawley rat after 60 mins; assay type: ADME, tissue-based; conditions: in vivo, 1 h
[14] = Ratio of drug level in heart to blood in Sprague-Dawley rat after 5 mins; assay type: ADME; conditions: heart and blood (heart-to-blood ratio)
[15] = Ratio of drug level in heart to blood in Sprague-Dawley rat after 60 mins; assay type: ADME; conditions: heart and blood (heart-to-blood ratio)
Nucleic Acid [16] = assay: Ratio of drug level in heart to liver in Wistar rat after 60 mins; assay type: ADME, tissue-based; conditions: in vivo, 1 h

Structure (SMILES): CCN(CC)c1ccc2c(-c3ccccc3C(=O)OCCOCCOCC[18F])c3ccc(=[N+](CC)CC)cc-3oc2c1.Cc1ccc(S(=O)(=O)[O-])cc1
- Drug uptake (Muscle tissue): 0.32 % ID/g
- Drug uptake (Blood): 0.19 % ID/g
- Drug uptake (Gall bladder (mouse)): Active
- Drug uptake (Heart): 16 kBq/cm3
- Drug excretion (Kidney): Active
- Drug uptake (Kidney (mouse)): Active
- Drug uptake (Liver [1]): 0.25 % ID/g
- Drug uptake (Intestine (mouse)): Active
- Drug uptake (Liver [2]): Active
- Drug excretion [3]: Active
- Drug uptake (Liver [4]): 15 kBq/cm3
- Drug uptake [5]: Active
- Drug uptake (Spleen (mouse)): Active
- Kp at 1 h [6]: 5.4
- Drug uptake (Rattus norvegicus): 0.44 % ID/g

Structure (SMILES): CCN(CC)c1ccc2c(-c3ccccc3C(=O)OCCOCC[18F])c3ccc(=[N+](CC)CC)cc-3oc2c1.Cc1ccc(S(=O)(=O)[O-])cc1
- remaining at 2 h [7]: 97.1%
- Drug uptake (Muscle tissue): 0.54 % ID/g
- Drug uptake (Blood): 0.25 % ID/g
- Drug uptake (Gall bladder (mouse)): Active
- Drug uptake (Heart): 69 kBq/cm3
- Drug excretion (Kidney): Active
- remaining at 2 h [8]: 97.1%
- Drug uptake (Kidney (mouse)): Active
- Drug uptake (Liver [9]): Active
- Drug uptake (Liver [1]): 0.49 % ID/g
- Drug uptake (Intestine (mouse)): Active
- Drug uptake (Liver [2]): Active
- Drug excretion [3]: Active
- Drug uptake (Liver [4]): 59 kBq/cm3
- Drug uptake [5]: Active
- Drug uptake (Spleen (mouse)): Active
- Kp at 1 h [6]: 10
- Drug uptake (Rattus norvegicus): 1.69 % ID/g

Structure (SMILES): CCN(CC)c1ccc2c(-c3ccccc3C(=O)OCCC[18F])c3ccc(=[N+](CC)CC)cc-3oc2c1.Cc1ccc(S(=O)(=O)[O-])cc1
- Drug uptake (Muscle tissue): 0.3 % ID/g
- Drug uptake (Blood): 0.05 % ID/g
- Drug uptake (Heart): 66 kBq/cm3
- Drug excretion (Kidney): Active
- remaining at 2 h [8]: 99%
- Drug uptake (Liver [1]): 0.55 % ID/g
- Drug uptake (Liver [2]): Active
- Drug excretion [3]: Active
- Drug uptake (Liver [4]): 65 kBq/cm3
- Drug uptake [5]: Active
- Kp at 1 h [6]: 26.4
- Drug uptake (Rattus norvegicus): 2.53 % ID/g

Structure (SMILES): CCN(CC)c1ccc2c(-c3ccccc3C(=O)OCC[18F])c3ccc(=[N+](CC)CC)cc-3oc2c1.Cc1ccc(S(=O)(=O)[O-])cc1
- remaining at 2 h [7]: 25%
- Drug uptake (Muscle tissue): 0.16 % ID/g
- Drug uptake (Blood): 0.08 % ID/g
- Ratio (Nucleic Acid [10]): 4.6
- Ratio (Nucleic Acid [11]): 1.6
- Drug uptake (Liver [1]): 0.89 % ID/g
- Ratio (Nucleic Acid [12]): 2.3
- Drug uptake (Liver [2]): Active
- Kp at 1 h [6]: 25.8
- Drug uptake (Rattus norvegicus): 2.4 % ID/g

- Ratio (Nucleic Acid [13]): 9.2
- Kp at 5 min [14]: 11
- Kp at 1 h [15]: 75
Structure (SMILES): [18F]c1ccc([P+](c2ccccc2)(c2ccccc2)c2ccccc2)cc1 [BFPET F-18]

- Ratio (Nucleic Acid [16]): 5.4
- Ratio (Nucleic Acid [13]): 3.7
- Kp at 1 h [15]: 13.7
Structure (SMILES): CC(C)(C)n1ncc(OCc2ccc(COCC[18F])cc2)c(Cl)c1=O [FLURPIRIDAZ F 18]
